Source: ChEMBL document CHEMBL3044653, “Synthesis and herbicidal activity of 2-(substituted phenoxyacetoxy)alkyl-5,5-dimethyl-1,3,2-dioxaphosphinan-2-one” (J Agric Food Chem, 2012)

Columns and labels:
[1] = system: Digitaria sanguinalis; assay: Post-emergence herbicidal activity against Digitaria sanguinalis (hairy crabgrass) assessed as inhibition at 75 g/hectare treated at one-leaf stage by green house assay; format: functional
How it was run: (§1)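 Monocot weeds were sprayed postemergence in the greenhouse at the one-leaf stage with diluted formulation solutions. Primary dose was 150 g ai/ha, with follow-up doses of 75 and 37.5 g ai/ha for selected compounds. Activity is scored as percent herbicidal damage compared with an untreated control.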

[2] = system: Setaria viridis; assay: Post-emergence herbicidal activity against Setaria viridis (green foxtail) assessed as inhibition at 75 g/hectare treated at one-leaf stage by green house assay; format: functional; how it was run: as §1
[3] = system: Chenopodium album; assay: Post-emergence herbicidal activity against Chenopodium album assessed as inhibition at 150 g/hectare by green house assay; format: functional
[4] = system: Glycine max; assay: Toxicity in Glycine max (soybean) plant assessed as inhibition at 150 g/hectare; format: organism-based; conditions: in vivo
How it was run: (§2)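 For crop selectivity, conventional crop varieties were planted in 12 cm diameter plots and given a postemergence treatment at 150 g ai/ha. Injury was scored as percent inhibition, with 0–10% classed as safe to the crop.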

[5] = system: Ipomoea nil; assay: Post-emergence herbicidal activity against Ipomoea nil (Japanese morning glory) assessed as inhibition at 75 g/hectare by green house assay; format: functional
[6] = system: Eclipta prostrata; assay: Post-emergence herbicidal activity against Eclipta prostrata assessed as inhibition at 37.5 g/hectare treated at two-leaf stage by green house assay; format: functional
How it was run: (§3)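 Greenhouse postemergence spray of diluted formulation solutions onto broadleaf weeds at the two-leaf stage. Primary screen at 150 g ai/ha, with selected compounds retested at 75 and 37.5 g ai/ha. Abutilon was tested at 150 g ai/ha only. Read-out is percent herbicidal damage relative to an untreated control.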

[7] = system: Brassica juncea; assay: Post-emergence herbicidal activity against Brassica juncea assessed as inhibition at 75 g/hectare treated at two-leaf stage by green house assay; format: functional; how it was run: as §3
[8] = system: Brassica rapa subsp. oleifera; assay: Post-emergence herbicidal activity against Brassica rapa subsp. oleifera assessed as inhibition at 75 g/hectare by green house assay; format: functional
[9] = system: Amaranthus retroflexus; assay: Post-emergence herbicidal activity against Amaranthus retroflexus assessed as inhibition at 75 g/hectare by green house assay; format: functional
[10] = system: Chenopodium album; assay: Post-emergence herbicidal activity against Chenopodium album assessed as inhibition at 75 g/hectare by green house assay; format: functional
[11] = system: Ammannia baccifera; assay: Post-emergence herbicidal activity against Ammannia baccifera assessed as inhibition at 150 g/hectare by green house assay; format: functional
[12] = system: Brassica juncea; assay: Post-emergence herbicidal activity against Brassica juncea assessed as inhibition at 37.5 g/hectare treated at two-leaf stage by green house assay; format: functional; how it was run: as §3
[13] = system: Echinochloa crus-galli; assay: Post-emergence herbicidal activity against Echinochloa crus-galli (barnyard grass) assessed as inhibition at 150 g/hectare treated at one-leaf stage by green house assay; format: functional; how it was run: as §1
[14] = system: Ipomoea nil; assay: Post-emergence herbicidal activity against Ipomoea nil (Japanese morning glory) assessed as inhibition at 150 g/hectare by green house assay; format: functional
[15] = system: Pontederia vaginalis; assay: Post-emergence herbicidal activity against Monochoria vaginalis assessed as inhibition at 150 g/hectare by green house assay; format: functional
[16] = system: Amaranthus retroflexus; assay: Post-emergence herbicidal activity against Amaranthus retroflexus assessed as inhibition at 150 g/hectare treated at two-leaf stage by green house assay; format: functional; how it was run: as §3
[17] = system: Oryza sativa; assay: Toxicity in Oryza sativa (rice) plant assessed as inhibition at 150 g/hectare; format: organism-based; conditions: in vivo; how it was run: as §2
[18] = system: Echinochloa crus-galli; assay: Post-emergence herbicidal activity against Echinochloa crus-galli (barnyard grass) assessed as inhibition at 37.5 g/hectare treated at one-leaf stage by green house assay; format: functional; how it was run: as §1
[19] = system: Echinochloa crus-galli; assay: Post-emergence herbicidal activity against Echinochloa crus-galli (barnyard grass) assessed as inhibition at 75 g/hectare treated at one-leaf stage by green house assay; format: functional; how it was run: as §1
[20] = system: Brassica oleracea; assay: Post-emergence herbicidal activity against Brassica oleracea assessed as inhibition at 150 g/hectare by green house assay; format: functional
[21] = system: Brassica rapa subsp. chinensis; assay: Post-emergence herbicidal activity against Brassica rapa subsp. chinensis assessed as inhibition at 75 g/hectare by green house assay; format: functional
[22] = system: Digitaria sanguinalis; assay: Post-emergence herbicidal activity against Digitaria sanguinalis (hairy crabgrass) assessed as inhibition at 37.5 g/hectare treated at one-leaf stage by green house assay; format: functional; how it was run: as §1
[23] = system: Digitaria sanguinalis; assay: Post-emergence herbicidal activity against Digitaria sanguinalis (hairy crabgrass) assessed as inhibition at 150 g/hectare treated at one-leaf stage by green house assay; format: functional; how it was run: as §1
[24] = system: Setaria viridis; assay: Post-emergence herbicidal activity against Setaria viridis (green foxtail) assessed as inhibition at 37.5 g/hectare treated at one-leaf stage by green house assay; format: functional; how it was run: as §1
[25] = system: Amaranthus retroflexus; assay: Post-emergence herbicidal activity against Amaranthus retroflexus assessed as inhibition at 75 g/hectare treated at two-leaf stage by green house assay; format: functional; how it was run: as §3
[26] = system: Eclipta prostrata; assay: Post-emergence herbicidal activity against Eclipta prostrata assessed as inhibition at 75 g/hectare treated at two-leaf stage by green house assay; format: functional; how it was run: as §3
[27] = system: Amaranthus retroflexus; assay: Post-emergence herbicidal activity against Amaranthus retroflexus assessed as inhibition at 37.5 g/hectare treated at two-leaf stage by green house assay; format: functional; how it was run: as §3
[28] = system: Zea mays; assay: Toxicity in Zea mays (maize) plant assessed as inhibition at 150 g/hectare; format: organism-based; conditions: in vivo; how it was run: as §2
[29] = system: Brassica rapa subsp. chinensis; assay: Post-emergence herbicidal activity against Brassica rapa subsp. chinensis assessed as inhibition at 150 g/hectare by green house assay; format: functional
[30] = system: Triticum aestivum; assay: Toxicity in Triticum aestivum (wheat) plant assessed as inhibition at 150 g/hectare; format: organism-based; conditions: in vivo; how it was run: as §2
[31] = system: Brassica juncea; assay: Post-emergence herbicidal activity against Brassica juncea assessed as inhibition at 75 g/hectare by green house assay; format: functional
[32] = system: Brassica juncea; assay: Post-emergence herbicidal activity against Brassica juncea assessed as inhibition at 150 g/hectare by green house assay; format: functional
[33] = system: Eclipta prostrata; assay: Post-emergence herbicidal activity against Eclipta prostrata assessed as inhibition at 150 g/hectare treated at two-leaf stage by green house assay; format: functional; how it was run: as §3
[34] = system: Pontederia vaginalis; assay: Post-emergence herbicidal activity against Monochoria vaginalis assessed as inhibition at 75 g/hectare by green house assay; format: functional
[35] = system: Radish; assay: Post-emergence herbicidal activity against Raphanus sativus (radish) assessed as inhibition at 150 g/hectare by green house assay; format: functional
[36] = system: Ammannia baccifera; assay: Post-emergence herbicidal activity against Ammannia baccifera assessed as inhibition at 75 g/hectare by green house assay; format: functional
[37] = system: Setaria viridis; assay: Post-emergence herbicidal activity against Setaria viridis (green foxtail) assessed as inhibition at 150 g/hectare treated at one-leaf stage by green house assay; format: functional; how it was run: as §1
[38] = system: Brassica juncea; assay: Post-emergence herbicidal activity against Brassica juncea assessed as inhibition at 150 g/hectare treated at two-leaf stage by green house assay; format: functional; how it was run: as §3
[39] = system: Brassica napus; assay: Toxicity in Brassica napus (oilseed rape) assessed as inhibition at 150 g/hectare; format: functional; how it was run: as §2
[40] = system: Abutilon theophrasti; assay: Post-emergence herbicidal activity against Abutilon theophrasti (velvetleaf) assessed as inhibition at 150 g/hectare treated at two-leaf stage by green house assay; format: functional; how it was run: as §3
[41] = system: Brassica rapa subsp. oleifera; assay: Post-emergence herbicidal activity against Brassica rapa subsp. oleifera assessed as inhibition at 150 g/hectare by green house assay; format: functional
[42] = system: Radish; assay: Post-emergence herbicidal activity against Raphanus sativus (radish) assessed as inhibition at 75 g/hectare by green house assay; format: functional
[43] = system: Amaranthus retroflexus; assay: Post-emergence herbicidal activity against Amaranthus retroflexus assessed as inhibition at 150 g/hectare by green house assay; format: functional
[44] = system: Brassica oleracea; assay: Post-emergence herbicidal activity against Brassica oleracea assessed as inhibition at 75 g/hectare by green house assay; format: functional
[45] = system: Gossypium hirsutum; assay: Toxicity in Gossypium hirsutum (cotton) plant assessed as inhibition at 150 g/hectare; format: organism-based; conditions: in vivo; how it was run: as §2

CC1(C)COP(=O)(C(OC(=O)COc2ccc(Cl)cc2Cl)c2ccco2)OC1 (stereo not given)
inhibition at 75 g/ha [1]: 0%
inhibition at 75 g/ha [2]: 0%
inhibition at 150 g/ha [3]: 80%
inhibition (INH) [4]: 30%
inhibition at 75 g/ha [5]: 100%
inhibition at 37.5 g/ha [6]: 60%
inhibition at 75 g/ha [7]: 90%
inhibition at 75 g/ha [8]: 80%
inhibition at 75 g/ha [9]: 70%
inhibition at 75 g/ha [10]: 70%
inhibition at 150 g/ha [11]: 100%
inhibition at 37.5 g/ha [12]: 85%
inhibition at 150 g/ha [13]: 30%
inhibition at 150 g/ha [14]: 100%
inhibition at 150 g/ha [15]: 100%
inhibition at 150 g/ha [16]: 80%
inhibition (INH) [17]: 40%
inhibition at 37.5 g/ha [18]: 0%
inhibition at 75 g/ha [19]: 0%
inhibition at 150 g/ha [20]: 85%
inhibition at 75 g/ha [21]: 70%
inhibition at 37.5 g/ha [22]: 0%
inhibition at 150 g/ha [23]: 40%
inhibition at 37.5 g/ha [24]: 0%
inhibition at 75 g/ha [25]: 70%
inhibition at 75 g/ha [26]: 62%
inhibition at 37.5 g/ha [27]: 50%
inhibition (INH) [28]: 0%
inhibition at 150 g/ha [29]: 80%
inhibition (INH) [30]: 10%
inhibition at 75 g/ha [31]: 90%
inhibition at 150 g/ha [32]: 95%
inhibition at 150 g/ha [33]: 80%
inhibition at 75 g/ha [34]: 100%
inhibition at 150 g/ha [35]: 85%
inhibition at 75 g/ha [36]: 100%
inhibition at 150 g/ha [37]: 30%
inhibition at 150 g/ha [38]: 95%
inhibition at 150 g/ha [39]: 40%
inhibition at 150 g/ha [40]: 90%
inhibition at 150 g/ha [41]: 95%
inhibition at 75 g/ha [42]: 80%
inhibition at 150 g/ha [43]: 80%
inhibition at 75 g/ha [44]: 80%
inhibition (INH) [45]: 30%

CC1(C)COP(=O)(C(OC(=O)COc2ccc(Cl)cc2Cl)c2ccccc2)OC1 (stereo not given)
inhibition at 75 g/ha [1]: 0%
inhibition at 75 g/ha [2]: 0%
inhibition (INH) [4]: 30%
inhibition at 37.5 g/ha [6]: 50%
inhibition at 75 g/ha [7]: 95%
inhibition at 37.5 g/ha [12]: 90%
inhibition at 150 g/ha [13]: 0%
inhibition at 150 g/ha [16]: 90%
inhibition (INH) [17]: 10%
inhibition at 37.5 g/ha [18]: 0%
inhibition at 75 g/ha [19]: 0%
inhibition at 37.5 g/ha [22]: 0%
inhibition at 150 g/ha [23]: 0%
inhibition at 37.5 g/ha [24]: 0%
inhibition at 75 g/ha [25]: 80%
inhibition at 75 g/ha [26]: 55%
inhibition at 37.5 g/ha [27]: 50%
inhibition (INH) [28]: 0%
inhibition (INH) [30]: 10%
inhibition at 150 g/ha [33]: 80%
inhibition at 150 g/ha [37]: 0%
inhibition at 150 g/ha [38]: 100%
inhibition at 150 g/ha [39]: 40%
inhibition at 150 g/ha [40]: 98%
inhibition (INH) [45]: 40%

O=C(O)CNCP(=O)(O)O [GLYPHOSATE]
inhibition at 150 g/ha [3]: 90%
inhibition at 75 g/ha [5]: 60%
inhibition at 75 g/ha [8]: 100%
inhibition at 75 g/ha [9]: 90%
inhibition at 75 g/ha [10]: 70%
inhibition at 150 g/ha [11]: 100%
inhibition at 150 g/ha [14]: 60%
inhibition at 150 g/ha [15]: 100%
inhibition at 150 g/ha [20]: 80%
inhibition at 75 g/ha [21]: 70%
inhibition at 150 g/ha [29]: 80%
inhibition at 75 g/ha [31]: 30%
inhibition at 150 g/ha [32]: 80%
inhibition at 75 g/ha [34]: 100%
inhibition at 150 g/ha [35]: 65%
inhibition at 75 g/ha [36]: 100%
inhibition at 150 g/ha [41]: 100%
inhibition at 75 g/ha [42]: 60%
inhibition at 150 g/ha [43]: 90%
inhibition at 75 g/ha [44]: 70%
